Test results published in ChEMBL document CHEMBL4371072, “Structure-Activity Relationship Studies and Plasmodium Life Cycle Profiling Identifies Pan-Active N-Aryl-3-trifluoromethyl Pyrido[1,2- a]benzimidazoles Which Are Efficacious in an in Vivo Mouse Model of Malaria” (J Med Chem, 2019).

What was measured:
[1] = Metabolic stability in Balb/c mouse liver microsomes assessed as parent compound remaining at 0.1 uM after 30 mins in presence of NADPH by LC-MS/MS analysis; conditions: liver microsomes
[2] = tested on: Plasmodium berghei; assay: Antimalarial activity against GFP-fused Plasmodium berghei ANKA infected in NMRI mouse assessed as host mean survival time at 50 mg/kg, po administered consecutively at 4, 24, 48 and 72 hrs post infection; format: functional
Summary of the method: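 NMRI mice infected intravenously with P. berghei; oral treatment at 4, 24, 48 and 72 h post-infection (4 x 50 mg/kg), vehicle to controls; reference drug 4 x 30 mg/kg orally on four consecutive days. Parasitemia compared with untreated controls; mean survival days recorded; cure if no parasitemia 30 days after treatment.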

[3] = tested on: Plasmodium falciparum; assay: Antiplasmodial activity against chloroquine-resistant asexual blood stage of Plasmodium falciparum K1 infected in human RBC assessed as reduction in [3H]hypoxanthine incorporation preincubated for 48 hrs followed by [3H]hypoxanthine addition measured after 24 hrs by liquid scintillation counting method; format: functional, organism-based
Summary of the method: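 Asexual blood-stage P. falciparum K1 (multidrug resistant) screened by modified [3H]-hypoxanthine incorporation assay; IC50 as mean of n ≥ 2 assays, replicates differing above 3-fold excluded; chloroquine and artesunate controls.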

[4] = Metabolic stability in human liver microsomes assessed as parent compound remaining at 0.1 uM after 30 mins in presence of NADPH by LC-MS/MS analysis; conditions: liver microsomes
[5] = tested on: CHO; assay: Cytotoxicity against CHO cells after 48 hrs by MTT assay; format: cell-based; conditions: Cricetulus griseus
[6] = Half life in human liver microsomes at 0.1 uM in presence of NADPH by LC-MS/MS analysis; conditions: liver microsomes
[7] = Cmax in C57B1/6 mouse at 20 mg/kg, po by LC-MS/MS analysis; format: ADME, organism-based; design: dose 20 mg/kg, route oral; conditions: in vivo
Summary of the method: (§1)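 Mouse oral PK: C57B1/6 mice (n=3) dosed orally at 20 mg/kg. Blood concentrations followed over time; values are means of 3 mice.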

[8] = Tmax in C57B1/6 mouse at 20 mg/kg, po by LC-MS/MS analysis; format: ADME, organism-based; conditions: in vivo; summary of the method: as §1
[9] = tested on: Plasmodium berghei; assay: Antimalarial activity against GFP-fused Plasmodium berghei ANKA infected in NMRI mouse assessed as inhibition of parasitemia at 50 mg/kg, po administered consecutively at 4, 24, 48 and 72 hrs post infection by flow cytometry relative to control; format: functional
Summary of the method: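 NMRI mice infected intravenously with P. berghei; oral treatment at 50 mg/kg given 4, 24, 48 and 72 h post-infection (4 x 50 mg/kg). Control mice received vehicle only. Parasitemia of treated animals compared with that of untreated controls. Mice counted as cured if no parasitemia was detected 30 days after treatment.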

[10] = Oral bioavailability in C57B1/6 mouse at 20 mg/kg by LC-MS/MS analysis; format: ADME, organism-based; conditions: in vivo
Summary of the method: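 Oral bioavailability from C57B1/6 mice dosed 20 mg/kg orally (n=3), referenced to a separate intravenous set at 2 mg/kg (n=2) formulated in dimethylacetamide/polyethylene glycol/propylene glycol–ethanol (4:1), ratio 1:3:6.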

[11] = Solubility of the compound; format: physicochemical
[12] = Half life in C57B1/6 mouse at 2 mg/kg, iv by LC-MS/MS analysis; format: ADME, organism-based; conditions: in vivo
Summary of the method: (§2)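 Mouse IV PK: C57B1/6 mice (n=2) given 2 mg/kg intravenously as a solution in dimethylacetamide, polyethylene glycol and propylene glycol/ethanol (4:1) at ratio 1:3:6. Blood concentrations followed over time; values are means of 2 mice.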

[13] = Resistance index, ratio of IC50 for chloroquine-resistant asexual blood stage of Plasmodium falciparum K1 infected in human RBC to IC50 for chloroquine-sensitive asexual blood stage of Plasmodium falciparum NF54 infected in human RBC; format: functional
[14] = tested on: Plasmodium falciparum; assay: Antiplasmodial activity against chloroquine-sensitive asexual blood stage of Plasmodium falciparum NF54 infected in human RBC assessed as reduction in [3H]hypoxanthine incorporation preincubated for 48 hrs followed by [3H]hypoxanthine addition measured after 24 hrs by liquid scintillation counting method; format: functional, organism-based
Summary of the method: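 Asexual blood-stage P. falciparum NF54 assay, run as a modified [3H]-hypoxanthine incorporation assay. Values are the mean of n ≥ 2 assays; determinations differing more than 3-fold were excluded. Chloroquine and artesunate served as controls.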

[15] = AUC (0 to infinity) in C57B1/6 mouse at 20 mg/kg, po by LC-MS/MS analysis; format: ADME, organism-based; design: dose 20 mg/kg, time infinity, route oral; conditions: in vivo; summary of the method: as §1
[16] = Volume of distribution in C57B1/6 mouse at 2 mg/kg, iv by LC-MS/MS analysis; format: ADME, organism-based; conditions: in vivo; summary of the method: as §2
[17] = tested on: Plasmodium berghei; assay: Antimalarial activity against liver stage form of luciferase transfected Plasmodium berghei sporozoites infected in human HuH7 cells preincubated with host cells for 1 hr followed by plasmodial infection and measured after 48 hrs by bioluminescence method; format: functional, organism-based; conditions: Huh-7
[18] = Time at which blood concentration stays above in vitro antiplasmodial Plasmodium falciparum NF54 IC50 in C57B1/6 mouse at 20 mg/kg, po; format: ADME, organism-based; conditions: in vivo
[19] = Half life in C57B1/6 mouse at 20 mg/kg, po by LC-MS/MS analysis; format: ADME, organism-based; conditions: in vivo; summary of the method: as §1
[20] = Half life in Balb/c mouse liver microsomes at 0.1 uM in presence of NADPH by LC-MS/MS analysis; conditions: liver microsomes
[21] = molecular target: T1, hERG (KCNH2) (Homo sapiens, UniProt Q12809); assay: Inhibition of human ERG expressed in CHO cells assessed as reduction in peak channel current at 10 uM by IonWork patch-clamp electrophysiology method relative to control; format: cell-based; conditions: CHO cells expressing human ERG
Summary of the method: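 hERG potassium channel profiled by IonWorks patch-clamp electrophysiology, with 10 μM as the highest concentration tested. Values are the mean of 3 results from experiments run as biological and technical triplicates.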

[22] = Clearance in C57B1/6 mouse at 2 mg/kg, iv by LC-MS/MS analysis; format: ADME, organism-based; conditions: in vivo; summary of the method: as §2
[23] = molecular target: Voltage-gated inwardly rectifying potassium channel KCNH2 (Homo sapiens, UniProt Q12809); assay: Inhibition of human ERG expressed in CHO cells assessed as reduction in peak channel current by IonWork patch-clamp electrophysiology method; format: cell-based
[24] = AUC (0 to infinity) in C57B1/6 mouse at 2 mg/kg, iv by LC-MS/MS analysis; format: ADME, organism-based; design: dose 2 mg/kg, route intravenous, time infinity; conditions: in vivo; summary of the method: as §2
[25] = Lipophilicity, log D of the compound; format: physicochemical; conditions: octanol/water
Summary of the method: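 LogD computed with ChemDraw 16.0.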

[26] = Selectivity index, ratio of IC50 for CHO cells to IC50 for chloroquine-sensitive asexual blood stage of Plasmodium falciparum NF54 infected in human RBC; format: toxicity; conditions: Chinese hamster, read-out: Ratio IC50
Summary of the method: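 Selectivity index taken as the ratio of the CHO-cell IC50 to the P. falciparum NF54 IC50.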

[27] = molecular target: T1, hERG (KCNH2); assay: Inhibition of human ERG expressed in CHO cells assessed as reduction in peak channel current at 0.3 uM by IonWork patch-clamp electrophysiology method relative to control; format: cell-based; conditions: CHO cells expressing human ERG
[28] = tested on: Plasmodium falciparum; assay: Antiplasmodial activity against chloroquine-sensitive final late stage of Plasmodium falciparum NF54-Mal8p1.16-GFP-Luc gametocytes after 24 hrs by BacTiter-Glo assay; format: functional, organism-based; conditions: NF54, 24 h
Summary of the method: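 Late-stage PfNF54 gametocytes produced in vitro; gametocytocidal IC50 via luciferase reporter and ATP bioluminescence platforms; n=3 independent biological replicates in technical triplicates, ± S.E.M.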

[29] = Ratio of Cmax in C57B1/6 mouse at 20 mg/kg, po to IC50 for chloroquine-sensitive asexual blood stage of Plasmodium falciparum NF54 infected in human RBC; format: ADME, organism-based; conditions: in vivo

T1 sequence (Q12809 whole entry): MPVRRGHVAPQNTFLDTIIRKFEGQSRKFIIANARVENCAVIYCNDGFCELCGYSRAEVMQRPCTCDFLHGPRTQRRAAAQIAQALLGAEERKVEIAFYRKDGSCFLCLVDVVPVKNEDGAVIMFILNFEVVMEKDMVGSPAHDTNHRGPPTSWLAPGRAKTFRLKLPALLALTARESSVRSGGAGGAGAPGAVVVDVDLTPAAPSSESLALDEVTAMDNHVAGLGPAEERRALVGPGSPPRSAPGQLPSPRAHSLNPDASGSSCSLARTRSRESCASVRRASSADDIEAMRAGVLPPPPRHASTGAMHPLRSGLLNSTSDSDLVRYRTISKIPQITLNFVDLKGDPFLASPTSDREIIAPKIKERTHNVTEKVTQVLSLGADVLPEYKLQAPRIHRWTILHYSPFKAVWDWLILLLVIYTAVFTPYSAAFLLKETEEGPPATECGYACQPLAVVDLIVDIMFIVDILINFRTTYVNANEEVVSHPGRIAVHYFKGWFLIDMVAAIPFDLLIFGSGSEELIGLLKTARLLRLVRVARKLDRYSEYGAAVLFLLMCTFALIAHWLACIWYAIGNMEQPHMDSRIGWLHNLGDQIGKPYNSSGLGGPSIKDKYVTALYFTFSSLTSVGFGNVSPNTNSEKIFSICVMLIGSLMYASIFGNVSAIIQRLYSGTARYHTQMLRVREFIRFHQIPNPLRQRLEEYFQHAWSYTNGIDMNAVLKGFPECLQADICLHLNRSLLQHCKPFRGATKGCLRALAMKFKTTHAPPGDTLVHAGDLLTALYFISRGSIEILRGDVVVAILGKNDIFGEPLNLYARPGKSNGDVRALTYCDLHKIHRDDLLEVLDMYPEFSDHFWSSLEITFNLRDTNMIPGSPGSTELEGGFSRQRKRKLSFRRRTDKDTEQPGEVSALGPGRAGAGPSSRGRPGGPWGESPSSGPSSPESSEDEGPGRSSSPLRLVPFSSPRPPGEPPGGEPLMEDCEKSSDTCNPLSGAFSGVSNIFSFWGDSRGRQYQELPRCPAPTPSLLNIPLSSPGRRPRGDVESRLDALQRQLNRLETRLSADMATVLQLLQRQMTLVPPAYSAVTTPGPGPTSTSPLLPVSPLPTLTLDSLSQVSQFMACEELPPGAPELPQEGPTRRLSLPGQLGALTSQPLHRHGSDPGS
Chain of Voltage-gated inwardly rectifying potassium channel KCNH2 (Q12809 whole entry): as above

For `N#Cc1c(C(F)(F)F)cc(Nc2ccc(OC(F)(F)F)cc2)n2c1nc1ccccc12`, the remaining at 0.5 h, 0.1 µM [1] was greater than 99%, the MST [2] was 12 days and the IC50 [3] was 0.15 µM. For the same compound, the remaining at 0.5 h, 0.1 µM [4] was greater than 99%, the IC50 [5] was 17.6 µM and the half-life at 0.1 µM [6] was greater than 2.5 h. The Cmax [7] was 1100 nM, the Tmax [8] was 5 h and the inhibition in vivo at 50 mg/kg [9] was 98%. It also gave a bioavailability [10] of 2%, a solubility [11] of less than 5 µM and a half-life [12] of 11.4 h. The Ratio IC50 [13] was 0.88, the IC50 [14] was 0.17 µM and the AUC [15] was 19.4 µM·h. It also gave a Vd [16] of 0.9 L/kg, an IC50 [17] of 0.11 µM and a Time [18] greater than 20 h. The half-life [19] was 7.86 h, the half-life at 0.1 µM [20] was greater than 2.5 h and the inhibition at 10 µM [21] was less than 40%. For the same compound, the clearance [22] was 0.97 mL/min/kg, the IC50 [23] was greater than 10 µM and the AUC [24] was 79.6 µM·h. It also gave a logD [25] of 5.34, a selectivity ratio [26] of 103 and an inhibition at 0.3 µM [27] of 7.51%. It also gave an IC50 [28] of 3.32 µM and a Ratio [29] of 6.
